# SUMO1 PPI mod – SUMO1-SIM interaction modulation | P63165 | SUMO1 binding to a labelled peptide, TR-FRET, 1 h | inhibition, % at 20 µM | 0.33% of 360,000 active | AID 602429; in the data active means inhibition above about 37%
# STEP block – blocks human striatal-enriched tyrosine phosphatase. P54829. recombinant STEP, OMFP fluorogenic substrate, fluorescence. inhibition, % at 20 µM. 0.25% of 360,000 active;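 active means inhibition at 20 µM, scaled per plate between control wells, above about 37%, limit read from the data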
#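 Material: STEP (striatal-enriched tyrosine phosphatase) enzyme, cell-free | Medium: 50 mM Bis-Tris pH 6.0 with 2.5 mM DTT and 0.005% Tween 20 | Read-out: Percent inhibition scaled to no-enzyme and uninhibited-enzyme controls, plate-pattern corrected | Signal: Fluorescence read at 480 nm ex / 540 nm em | Times: 20 min reaction, room temperature, in the dark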
# LMPTP block – blocks human LMPTP phosphatase; 0.22% of 360,000 active; recombinant LMPTP-A, OMFP fluorogenic substrate, fluorescence intensity; P24666; inhibition, % at 20 µM;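 active means compounds that cut the enzyme signal by at least half of the control window in the single-dose screen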
# Target sequence (P24666 whole entry, looked up): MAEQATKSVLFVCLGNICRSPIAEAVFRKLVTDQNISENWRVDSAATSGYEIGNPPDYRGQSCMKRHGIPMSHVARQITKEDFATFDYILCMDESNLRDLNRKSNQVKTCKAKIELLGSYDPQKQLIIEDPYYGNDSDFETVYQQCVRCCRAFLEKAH
#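 Assay system: LMPTP-A enzyme. Input: 0.625 nM LMPTP-A final. Probe or stimulus: 400 µM OMFP. Compound dosing: single 20 µM dose. Schedule: 50 min dark incubation at room temperature. Detection: fluorescence intensity of OMFP turnover product. Read-out: percent inhibition versus substrate-only and uninhibited controls. Benchmarks: no-enzyme low control, uninhibited high control.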
# Scp-1 inhibitor – blocks human Scp-1 phosphatase activity | Q9GZU7 | Recombinant Scp1, phosphopeptide, malachite green phosphate absorbance | inhibition, % at 20 µM | 0.88% of 340,000 active | AID 493091;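 active means inhibition above about 50% at 20 µM, limit read from the data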
# Target sequence (Q9GZU7 76-261 limits assumed): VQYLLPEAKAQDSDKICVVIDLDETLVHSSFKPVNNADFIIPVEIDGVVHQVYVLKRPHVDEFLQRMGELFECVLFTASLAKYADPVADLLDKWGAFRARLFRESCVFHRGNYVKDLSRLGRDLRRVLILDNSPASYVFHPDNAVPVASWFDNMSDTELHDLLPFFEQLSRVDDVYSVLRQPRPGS
#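 Test system – truncated SCP-1 phosphatase (76-261aa) · Reagent – Phosphorylated 17-residue peptide substrate · Incubation – 45 min room-temperature reaction, 5 min colour, 30 min stabiliser · Detection – colorimetric phosphate reagent with accelerator and stabiliser, absorbance at 630 nm · Measure – % inhibition at 20 µM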
# GRK2 inh – human GRK2 inhibition via aptamer displacement. P25098. bead flow cytometry, FAM-aptamer displacement from GRK2. inhibition of aptamer binding, % at 10 µM. 0.59% of 330,000 active. AID 488847;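 active means inhibition of aptamer binding above 40%, roughly 3 SD of noise, on plates passing a quality check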;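 further: median bead fluorescence of bound FAM aptamer so fluorescent compounds give negative values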
# DNMT1 inh – inhibitors of human DNMT1; 0.83% of 360,000 active; DNMT1 molecular beacon, Hinp1I cleavage, fluorescence; AID 588458; inhibition (reported as % activation of signal), % at 10 µM; in the data active means inhibition above about 50%
# Beacon interf DR – counter-screen for DNMT1 inhibitors: spectral interference, dose response. AID 602382. IC50, µM. shares compounds with DNMT1 inh. 200 tested, under 10 active. molecular beacon fluorescence
# DNMT1 inh conf – DNMT1 inhibition confirmation, single concentration; AID 602385; 8% of 2,300 active; inhibition, % at 10 µM; DNMT1 molecular beacon HinP1I cleavage, fluorescence; shares compounds with DNMT1 inh;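 active means average inhibition of at least 30% in the single-concentration confirmation test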
# DNMT1 interf – counter-screen for DNMT1 inhibitors: spectral interference. 1% of 2,300 active. activation (fluorescence interference), % at 10 µM. AID 602387. shares compounds with DNMT1 inh. DNMT1 molecular beacon spectral interference counterscreen, fluorescence 485/520;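 active means activation of at least 30% at 10 µM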;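 further: DNMT1 catalytic domain with a HinP1I cleavage step and a FAM/dabcyl DNA beacon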
# STEP inh conf – STEP (human) phosphatase inhibition, single concentration confirmation. 32% of 520 active. inhibition, % at 20 µM. shares compounds with STEP block. AID 623866. recombinant STEP, OMFP fluorogenic substrate, fluorescence
# Hits are given with their value; . = inactive; / = no result given. A selection: hits, their analogues and other compounds. The true share with any hit is near 2.1%. Unless noted, how the calls were made is not given here.
SMILES,SUMO1 PPI mod,STEP block,LMPTP block,Scp-1 inhibitor,GRK2 inh,DNMT1 inh,DNMT1 inh conf,DNMT1 interf,others
CCC(C)N1C(=O)/C(=C/c2ccc3c(c2)CCN3CCCCl)C(=O)NC1=S (configuration not stated),.,.,.,.,.,85,.,.,
NN=C1C(Cl)=C(Cl)C(Cl)=C1Cl,.,72,84,/,/,108,/,/,STEP inh conf=67
Cc1cccc(N2C(=O)NC(=O)/C(=C\c3cc(C)n(-c4sc5c(c4C#N)CCCC5)c3C)C2=O)c1C,54,.,.,.,.,71,.,.,
CN(C)[C@@H]1C(=O)C(C(N)=O)=C(O)[C@@]2(O)C(=O)C3=C(O)c4c(O)ccc(Cl)c4[C@@](C)(O)C3C[C@@H]12 (some centres not stated),.,.,.,.,/,56,.,.,
CC(Cc1ccccc1)N1Cc2ccccc2C1 (configuration not stated),.,.,.,.,.,.,/,/,
O=C1NC(=S)NC(=O)C1=Cc1c(Cl)cccc1Cl,.,.,.,.,/,.,/,/,
C=CCn1c(O)c(C(CC)=NCCN2CCN(C(=S)NC)CC2)c(=O)[nH]c1=O,.,.,.,.,.,.,/,/,
CCC1C(c2ccccc2)NC(c2ccccc2)CC1(O)c1ccc(F)cc1 (configuration not stated),.,.,.,.,.,.,/,/,
C[C@]1(O)CCC2C3CC[C@H]4C[C@@H](OC(=O)[C@@H](N)CCCCN)CC[C@]4(C)C3CC[C@@]21C (some centres not stated),.,.,.,/,/,.,/,/,
O=Cc1c(C(=O)O)n(Cc2ccc(Cl)cc2)c2ccccc12,.,.,.,.,.,95,.,.,
Cc1cc(N(CCCl)CCCl)ccc1C=Cc1ccncn1,.,.,.,.,/,.,/,/,
O=C1NC(=O)C(=Cc2ccc(-c3cc(Cl)ccc3[N+](=O)[O-])o2)C(=O)N1,.,.,.,69,/,78,.,.,
Cc1cccc(N2C(=O)NC(=O)/C(=C\c3ccc4c(c3)CCCN4Cc3ccccc3)C2=O)c1,.,.,.,.,.,.,/,/,
Cc1cc(C)n2nc(SC(C)C(=O)N3CCC4(CC3)OCCO4)nc2n1 (configuration not stated),.,.,.,.,.,.,/,/,
Cc1ccc(N2C(=O)NC(=O)/C(=C/c3ccoc3)C2=O)cc1,102,95,56,84,/,93,64,.,Beacon interf DR=.
C=CCNC(=O)c1c(N)n(Cc2ccco2)c2nc3ccccc3nc12,.,.,.,.,.,102,.,.,
CN1/C(=C\C=C2C(=O)NC(=S)NC2=O)C(C)(C)c2ccccc21,.,.,.,.,/,81,55,51,
Cc1ccc(N2C(=O)NC(=O)/C(=C/c3cnn(-c4ccc(C)cc4)c3)C2=O)cc1,.,.,.,.,.,.,/,/,

# Assay outcomes from PubChem BioAssay.
